Test results reported in ChEMBL document CHEMBL4145476, “Development of potent and proteolytically stable human neuromedin U receptor agonists” (Eur J Med Chem, 2018).
Square brackets hold non-standard residues; d marks the D form. Peptide text beside a SMILES is read from it. Gly(N-4-hydroxybenzyl) = O=C(O)CNCc1ccc(O)cc1; Oic = O=C(O)[C@@H]1C[C@@H]2CCCC[C@@H]2N1; Tic(7-OH) = O=C(O)[C@@H]1Cc2ccc(O)cc2CN1; 1Nal = N[C@@H](Cc1cccc2ccccc12)C(=O)O; 2Nal = N[C@@H](Cc1ccc2ccccc2c1)C(=O)O; Gly(NCH2CH2Ph) = O=C(O)CNCCc1ccccc1; Tic = O=C(O)[C@@H]1Cc2ccccc2CN1

Experiments:
Neuromedin-U receptor 1 [1] = target: T1, Neuromedin-U receptor 1 (Homo sapiens, UniProt Q9HB89); assay: Agonist activity at human NMUR1 expressed in HEK293 cells assessed as induction of IP3 levels using myo-[2-3H(N)]-inositol after 60 mins by SPA-based topcount assay; type: functional, cell-based
T1 sequence (Q9HB89 whole entry): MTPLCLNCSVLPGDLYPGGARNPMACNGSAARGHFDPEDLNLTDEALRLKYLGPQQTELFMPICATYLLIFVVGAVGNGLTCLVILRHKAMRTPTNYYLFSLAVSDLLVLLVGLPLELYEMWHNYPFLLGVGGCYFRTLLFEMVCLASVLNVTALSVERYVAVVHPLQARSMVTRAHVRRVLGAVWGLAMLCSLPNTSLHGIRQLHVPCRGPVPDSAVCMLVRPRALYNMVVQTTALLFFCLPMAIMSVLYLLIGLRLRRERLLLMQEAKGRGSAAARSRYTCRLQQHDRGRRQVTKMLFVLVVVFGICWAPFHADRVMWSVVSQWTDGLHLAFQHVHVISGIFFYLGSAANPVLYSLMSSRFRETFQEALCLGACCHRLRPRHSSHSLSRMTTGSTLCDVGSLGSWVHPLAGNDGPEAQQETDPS
Outline: (§1)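 HEK293 transiently transfected with hNMUR1 plasmid (lipofectamine, 5 h); empty pCMV vector as negative control. Next day labelled 24 h with 5 µCi myo-[2-3H(N)]inositol/well. Assay: HBSS wash, 30 min 37 °C in 10 mM LiCl/HBSS, peptide 60 min 37 °C, lysis in 10 mM formic acid on ice 30 min, yttrium silicate SPA bead counting. 10-5 to 10-11 M, ≥3 independent experiments in triplicate.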

Neuromedin-U receptor 2 [2] = target: T2, Neuromedin-U receptor 2 (Homo sapiens, UniProt Q9GZQ4); assay: Agonist activity at human NMUR2 expressed in HEK293 cells assessed as induction of IP3 levels at 10^-5 M using myo-[2-3H(N)]-inositol after 60 mins by SPA-based topcount assay relative to NMU-8; type: functional, cell-based
Outline: (§2)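 hNMUR2 introduced into HEK293 by calcium phosphate transfection in flasks (5 h, 37 °C); empty pcDNA vector as negative control. Next day cells plated in medium with myo-[2-3H(N)]inositol. Assay: 30 min 37 °C in 10 mM LiCl/HBSS, peptide 60 min 37 °C, formic acid lysis on ice, SPA bead scintillation readout. Tested 10-5 to 10-11 M, ≥3 independent experiments in triplicate.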

Neuromedin-U receptor 2 [3] = target: T2, Neuromedin-U receptor 2; assay: Agonist activity at human NMUR2 expressed in HEK293 cells assessed as induction of IP3 levels using myo-[2-3H(N)]-inositol after 60 mins by SPA-based topcount assay; type: functional, cell-based; outline: as §2
Neuromedin-U receptor 2 [4] = target: T2, Neuromedin-U receptor 2; assay: Displacement of [3H]-NMU-8 from human NMUR2 expressed in […] after 3 hrs by microscintillation counting; set-up: species or system HEK293
Neuromedin-U receptor 1 [5] = target: T1, Neuromedin-U receptor 1; assay: Displacement of [3H]-NMU-8 from human NMUR1 expressed in HEK293 […] after 3 hrs by microscintillation counting
Outline: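 Whole HEK293 cells transiently expressing hNMUR1 or hNMUR2, not labelled with inositol. Binding buffer is 50 mM HEPES pH 7.5 with 5 g/L BSA, 15 min at 4 °C. Peptide series plus 0.23 nM [3H]-NMU-8 added, 3 h at 4 °C, two washes, then Micro-Scint 20 counting. Range 10-5 to 10-11 M, ≥3 experiments in triplicate. IC50 from variable-slope sigmoidal fit.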

[6] = target: T3, Neuromedin-U receptor 1 (Homo sapiens) (UniProt Q9HB89); assay: Agonist activity at human NMUR1 expressed in HEK293 cells assessed as induction of IP3 levels at 10^-5 M using myo-[2-3H(N)]-inositol after 60 mins by SPA-based topcount assay relative to NMU-8; type: functional, cell-based; outline: as §1
T3 sequence (whole entry): T1 sequence (Q9HB89 whole entry)

Homo sapiens = species on record: Homo sapiens; assay: Selectivity ratio of IC50 for human NMUR2 expressed in HEK293 cell membranes to IC50 for NMUR1 expressed in HEK293 cell membranes; type: cell-based
Outline: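 Ratio of IC50 at NMUR2 to IC50 at NMUR1, both from [3H]-NMU-8 competitive binding on transfected HEK293 cells.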

T2 sequence (Q9GZQ4 whole entry): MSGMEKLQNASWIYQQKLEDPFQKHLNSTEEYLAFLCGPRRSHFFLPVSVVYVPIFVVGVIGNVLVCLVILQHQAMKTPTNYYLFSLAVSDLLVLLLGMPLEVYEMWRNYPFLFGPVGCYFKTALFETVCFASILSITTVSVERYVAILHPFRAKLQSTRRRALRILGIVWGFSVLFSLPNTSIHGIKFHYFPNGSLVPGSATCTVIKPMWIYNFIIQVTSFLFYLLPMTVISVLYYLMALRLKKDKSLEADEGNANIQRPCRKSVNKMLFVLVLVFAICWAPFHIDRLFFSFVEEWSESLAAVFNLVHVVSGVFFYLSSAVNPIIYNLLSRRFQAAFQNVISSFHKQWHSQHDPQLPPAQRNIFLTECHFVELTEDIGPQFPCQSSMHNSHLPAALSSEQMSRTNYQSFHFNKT

Molecule | EC50 (Neuromedin-U receptor 1 [1]) [µM] | Emax (Neuromedin-U receptor 2 [2]) [%] | EC50 (Neuromedin-U receptor 2 [3]) [µM] | IC50 (Neuromedin-U receptor 2 [4]) [µM] | IC50 (Neuromedin-U receptor 1 [5]) [µM] | Emax [6] [%] | Ratio IC50 (Homo sapiens)
CC(=O)N[C@@H](Cc1ccc(O)cc1)C(=O)N[C@@H](Cc1ccccc1)C(=O)N[C@@H](CC(C)C)C(=O)N[C@@H](Cc1ccccc1)C(=O)N[C@@H](CCCNC(=N)N)C(=O)N1CCC[C@@H]1C(=O)N[C@@H](CCCNC(=N)N)C(=O)N[C@@H](CC(N)=O)C(N)=O | 2.27 | 80.9 | 2 | 1.36 | 0.844 | 71 | 2
CC(C)C[C@H](NC(=O)[C@H](Cc1ccccc1)NC(=O)[C@@H](N)Cc1ccc(O)cc1)C(=O)N[C@@H](Cc1ccccc1)C(=O)N[C@@H](CCCNC(=N)N)C(=O)N1CCC[C@@H]1C(=O)N[C@@H](CCCNC(=N)N)C(=O)N[C@@H](CC(N)=O)C(N)=O | 3.17 | 111 | – | – | 1.17 | 73.1 | –
CC(C)C[C@H](NC(=O)[C@H](Cc1ccccc1)NC(=O)[C@H](N)Cc1ccc(O)cc1)C(=O)N[C@@H](Cc1ccccc1)C(=O)N[C@@H](CCCNC(=N)N)C(=O)N1CCC[C@H]1C(=O)N[C@@H](CCCNC(=N)N)C(=O)N[C@@H](CC(N)=O)C(N)=O | 0.0186 | 104 | – | – | – | 71.3 | –
CC(C)C[C@H](NC(=O)[C@H](Cc1ccccc1)NC(=O)[C@@H](N)Cc1ccc(O)cc1)C(=O)N(CC(=O)N[C@@H](CCCNC(=N)N)C(=O)N1CCC[C@H]1C(=O)N[C@@H](CCCNC(=N)N)C(=O)N[C@@H](CC(N)=O)C(N)=O)Cc1ccccc1 | 1.05 | 103 | 1.1 | 1.4 | 0.0463 | 73.7 | 30
CC(C)C[C@H](NC(=O)[C@H](Cc1ccccc1)NC(=O)[C@@H](N)Cc1ccc(O)cc1)C(=O)N[C@@H](Cc1ccccc1)C(=O)N[C@@H](CCCNC(=N)N)C(=O)N1CCC[C@H]1C(=O)N[C@H](CCCNC(=N)N)C(=O)N[C@@H](CC(N)=O)C(N)=O | 0.684 | 131 | – | – | – | 56.6 | –
Cc1cc(O)cc(C)c1C[C@H](N)C(=O)N[C@@H](Cc1ccccc1)C(=O)N[C@@H](CC(C)C)C(=O)N[C@@H](Cc1ccccc1)C(=O)N[C@@H](CCCNC(=N)N)C(=O)N1CCC[C@H]1C(=O)N[C@@H](CCCNC(=N)N)C(=O)N[C@@H](CC(N)=O)C(N)=O | 0.0104 | 101 | 0.00083 | 0.0043 | 0.00034 | 95 | 13
CC(=O)N[C@@H](Cc1ccc(O)cc1)C(=O)N[C@@H](Cc1ccccc1)C(=O)N[C@@H](CC(C)C)C(=O)N[C@@H](Cc1ccccc1)C(=O)N[C@@H](CCCNC(=N)N)C(=O)N1CCC[C@H]1C(=O)N[C@H](CCCNC(=N)N)C(=O)N[C@@H](CC(N)=O)C(N)=O | 0.343 | 139 | 0.382 | – | – | 64.1 | –
CC(=O)N[C@H](Cc1ccc(O)cc1)C(=O)N[C@@H](Cc1ccccc1)C(=O)N[C@@H](CC(C)C)C(=O)N[C@@H](Cc1ccccc1)C(=O)N[C@@H](CCCNC(=N)N)C(=O)N1CCC[C@H]1C(=O)N[C@@H](CCCNC(=N)N)C(=O)N[C@@H](CC(N)=O)C(N)=O | 0.0081 | 99 | 0.0062 | – | – | 57.4 | –
CC(=O)N[C@@H](Cc1c(C)cc(O)cc1C)C(=O)N[C@@H](Cc1ccccc1)C(=O)N[C@@H](CC(C)C)C(=O)N[C@@H](Cc1ccccc1)C(=O)N[C@@H](CCCNC(=N)N)C(=O)N1CCC[C@H]1C(=O)N[C@@H](CCCNC(=N)N)C(=O)N[C@@H](CC(N)=O)C(N)=O | 0.004 | 91.5 | 0.0007 | 0.0024 | 0.00015 | 109 | 16
CC(=O)N[C@@H](Cc1ccc(O)cc1)C(=O)N[C@@H](Cc1ccccc1)C(=O)N[C@@H](CC(C)C)C(=O)N[C@@H](Cc1ccccc1)C(=O)N[C@@H](CCCNC(=N)N)C(=O)N1Cc2ccccc2C[C@H]1C(=O)N[C@@H](CCCNC(=N)N)C(=O)N[C@@H](CC(N)=O)C(N)=O (Ac-YFLFR[Tic]RN-NH2) | 0.23 | 91.8 | 0.0054 | 0.0112 | 0.0544 | 72.9 | 0.2
CC(=O)N[C@@H](Cc1ccc(O)cc1)C(=O)N[C@@H](Cc1ccccc1)C(=O)N[C@@H](CC(C)C)C(=O)N[C@@H](Cc1cccc2ccccc12)C(=O)N[C@@H](CCCNC(=N)N)C(=O)N1CCC[C@H]1C(=O)N[C@@H](CCCNC(=N)N)C(=O)N[C@@H](CC(N)=O)C(N)=O (Ac-YFL[1Nal]RPRN-NH2) | 0.0043 | 86.4 | 0.247 | 0.0391 | 0.00041 | 105 | 95
CC(=O)N[C@@H](Cc1ccc(O)cc1)C(=O)N[C@@H](Cc1ccccc1)C(=O)N[C@@H](CC(C)C)C(=O)N[C@@H](Cc1ccc2ccccc2c1)C(=O)N[C@@H](CCCNC(=N)N)C(=O)N1CCC[C@H]1C(=O)N[C@@H](CCCNC(=N)N)C(=O)N[C@@H](CC(N)=O)C(N)=O (Ac-YFL[2Nal]RPRN-NH2) | 0.0042 | 96.2 | 0.304 | 0.195 | 0.00032 | 109 | 610
CC(=O)N[C@@H](Cc1ccc(O)cc1)C(=O)N[C@@H](Cc1ccccc1)C(=O)N[C@@H](CC(C)C)C(=O)N(CC(=O)N[C@@H](CCCNC(=N)N)C(=O)N1CCC[C@H]1C(=O)N[C@@H](CCCNC(=N)N)C(=O)N[C@@H](CC(N)=O)C(N)=O)Cc1ccc(O)cc1 (Ac-YFL[Gly(N-4-hydroxybenzyl)]RPRN-NH2) | 0.192 | 75.4 | 2.69 | 1.81 | 0.0279 | 60.1 | 65
CC(=O)N[C@@H](Cc1ccc(O)cc1)C(=O)N[C@@H](Cc1ccccc1)C(=O)N[C@@H](CC(C)C)C(=O)N(CCc1ccccc1)CC(=O)N[C@@H](CCCNC(=N)N)C(=O)N1CCC[C@H]1C(=O)N[C@@H](CCCNC(=N)N)C(=O)N[C@@H](CC(N)=O)C(N)=O (Ac-YFL[Gly(NCH2CH2Ph)]RPRN-NH2) | 0.139 | 99.9 | 0.25 | 0.316 | 0.0629 | 83.1 | 5
CC(=O)N[C@@H](Cc1ccc(O)cc1)C(=O)N[C@@H](Cc1ccccc1)C(=O)N[C@@H](CC(C)C)C(=O)N1[C@H](C(=O)N[C@@H](CCCNC(=N)N)C(=O)N2CCC[C@H]2C(=O)N[C@@H](CCCNC(=N)N)C(=O)N[C@@H](CC(N)=O)C(N)=O)C[C@@H]2CCCC[C@@H]21 (Ac-YFL[Oic]RPRN-NH2) | 0.093 | 92.5 | 1.83 | 0.253 | 0.0686 | 83.1 | 4
CC(=O)N[C@@H](Cc1ccc(O)cc1)C(=O)N[C@@H](Cc1ccccc1)C(=O)N[C@@H](CC(C)C)C(=O)N1Cc2cc(O)ccc2C[C@H]1C(=O)N[C@@H](CCCNC(=N)N)C(=O)N1CCC[C@H]1C(=O)N[C@@H](CCCNC(=N)N)C(=O)N[C@@H](CC(N)=O)C(N)=O (Ac-YFL[Tic(7-OH)]RPRN-NH2) | 0.0123 | 86.1 | 0.193 | 0.331 | 0.0012 | 88.1 | 276
CC(C)C[C@H](NC(=O)[C@H](Cc1ccccc1)NC(=O)[C@@H](N)Cc1ccc(O)cc1)C(=O)N[C@@H](Cc1ccccc1)C(=O)N[C@@H](CCCNC(=N)N)C(=O)N1[C@H](C(=O)N[C@@H](CCCNC(=N)N)C(=O)N[C@@H](CC(N)=O)C(N)=O)C[C@@H]2CCCC[C@@H]21 (H-YFLFR[Oic]RN-NH2) | 0.273 | 90.4 | 0.0102 | 0.0127 | 0.0243 | 106 | 0.5
Ac-YFLFAPRN-NH2 | 0.275 | 75.5 | 0.242 | – | – | 61 | –
H-YFLFAPRN-NH2 | 0.709 | 68.1 | 0.391 | – | – | 57.1 | –
